# Assays:
# Klebsiella aerogenes [1] = experiment: Mean lysis diameter of Enterobacter aerogenes EA289 with D113A mutation by standard disk diffusion method on MH agar; type: functional
# Procedure, shortened: (§1)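 Porin-deficient, β-lactamase-producing Enterobacter aerogenes EA289 carrying plasmid-borne wild-type OmpF, D113A or D121A. Grown in LB at 37 °C with gentle shaking, with kanamycin (50 µg/mL) or IPTG (1 mM); porin expression checked. Disk diffusion: 3 mL MH broth culture (10^7 bacteria/mL) spread on MH agar, antibiotic disks applied, inhibition diameter (mm) after 24 h at 37 °C. Mean of 3–5 experiments, versus the wild-type OmpF strain.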
# Klebsiella aerogenes [2] = experiment: Mean lysis diameter of wild type Enterobacter aerogenes EA289 with OmpF by standard disk diffusion method on MH agar; type: functional
# Procedure, shortened: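 EA289 is transformed with a plasmid encoding wild-type OmpF and grown in LB at 37 °C with gentle shaking, with kanamycin (50 µg/mL) or IPTG (1 mM) as needed to keep the plasmid. OmpF expression level is checked. For the disk diffusion test, MH broth culture (10^7 bacteria/mL) is spread on MH agar with antibiotic disks. Zone diameter (mm) is read after 24 h at 37 °C, mean of 3–5 experiments.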
# Klebsiella aerogenes [3] = experiment: Mean lysis diameter was measured against Enterobacter aerogenes EA289 with D121A mutation by standard disk diffusion method on MH agar; type: functional; procedure, shortened: as §1
# Klebsiella aerogenes [4] = experiment: Mean lysis diameter of porin deficient Enterobacter aerogenes EA289 by standard disk diffusion method on MH agar; type: functional
# Procedure, shortened: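 Porin-deficient, β-lactamase-expressing E. aerogenes EA289 is grown in Luria Bertani broth at 37 °C with gentle shaking. An MH broth culture at 10^7 bacteria/mL is spread on MH agar and antibiotic-loaded disks are applied. The inhibition diameter (mm) around each disk is read after 24 h at 37 °C, averaged over three to five experiments.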
# Escherichia coli [5] = experiment: Bacterial susceptibility induced by D113 mutation in Escherichia coli OmpF; type: functional, organism-based; procedure, shortened: as §1
# Escherichia coli [6] = experiment: Bacterial susceptibility induced by D121 mutation in Escherichia coli OmpF; type: functional, organism-based; procedure, shortened: as §1
SMILES,Lysis diameter (Klebsiella aerogenes [1]),Lysis diameter (Klebsiella aerogenes [2]),Lysis diameter (Klebsiella aerogenes [3]),Lysis diameter (Klebsiella aerogenes [4]),Susceptibility (Escherichia coli [5]),Susceptibility (Escherichia coli [6])
CC1(C)S[C@@H]2[C@H](NC(=O)[C@H](N)c3ccccc3)C(=O)N2[C@H]1C(=O)O [AMPICILLIN],16 mm,6 mm,7 mm,6 mm,,
CO/N=C(\C(=O)N[C@@H]1C(=O)N2C(C(=O)[O-])=C(C[N+]3(C)CCCC3)CS[C@H]12)c1csc(N)n1 [CEFEPIME],30 mm,27 mm,29 mm,19 mm,+/-,+/-
CO/N=C(\C(=O)N[C@@H]1C(=O)N2C(C(=O)O)=C(COC(C)=O)CS[C@H]12)c1csc(N)n1 [CEFOTAXIME],23 mm,17 mm,18 mm,15 mm,,
CO[C@@]1(NC(=O)Cc2cccs2)C(=O)N2C(C(=O)O)=C(COC(N)=O)CS[C@@H]21 [CEFOXITIN],16 mm,7 mm,12 mm,6 mm,,
CO/N=C(\C(=O)N[C@@H]1C(=O)N2C(C(=O)[O-])=C(C[n+]3cccc4c3CCC4)CS[C@H]12)c1csc(N)n1 [CEFPIROME],31 mm,26 mm,31 mm,19 mm,,
CC(C)(O/N=C(\C(=O)N[C@@H]1C(=O)N2C(C(=O)[O-])=C(C[n+]3ccccc3)CS[C@H]12)c1csc(N)n1)C(=O)O [CEFTAZIDIME],20 mm,11 mm,15 mm,8 mm,,
